Measurements from different studies.
Lines come from different studies, so protocols differ.

SMILES | method | sample | time | pH | temperature | notes | solubility
Brc1ccc2c(c1)nc(N1CCNCC1)n2Cc1ccccc1 | shake flask | aqueous buffer | 20 h | pH 6.5 | 25 °C |  | 105 µM
CC(C)N1CCN(Cc2cnc(-c3cc(-c4cccc5[nH]ccc45)cc4[nH]ncc34)o2)CC1 |  | aqueous buffer |  | pH 10 |  |  | 1 µg/mL
Cc1c(F)cccc1Nc1nc(NCc2ccccc2)c2ccccc2n1 |  | aqueous buffer |  | pH 7.4 |  |  | < 0.01 µg/mL
O=C(Nc1cc(F)c(F)c(F)c1)c1ccc(F)c(S(=O)(=O)NCc2cccc(B(O)O)c2)c1 |  | aqueous buffer |  | pH 7 |  |  | 329 µg/mL
Cc1cc(Nc2ccc(C(F)(F)F)cc2)n2nc(C3CC3)nc2n1 | nephelometry | aqueous buffer |  | pH 6.5 |  |  | 38 to 75 µM
COc1cccc2c(NCc3ccccc3)nc(-n3c(=O)oc4ccccc43)nc12 |  | aqueous buffer |  | pH 5 |  |  | 0.02 µg/mL
COc1cc(/C=C/C(=O)CC(=O)/C=C/c2ccc(O)c(OC)c2)ccc1O | absorbance | water |  |  |  |  | 0.56 µg/mL
CSc1nc2nc(C)cc(Nc3ccc(S(F)(F)(F)(F)F)cc3)n2n1 | nephelometry | aqueous buffer |  | pH 6.5 |  |  | 7.8 to 15 µM
CN1CCN(CC2CCN(c3nccc4[nH]c(-c5cccc(OC(F)(F)F)c5)nc34)CC2)CC1 | shake flask | aqueous buffer |  | pH 6.5 |  |  | > 200 µM
COc1cc(OC)cc(N(CCNC(C)C)c2ccc3ncc(-c4cnn(C)c4)nc3c2)c1 |  | aqueous buffer |  | pH 6.79 |  |  | 6820 µg/mL
Cc1ccc(Nc2nc(NCc3ccccc3)c3ccccc3n2)cc1F |  | aqueous buffer |  | pH 7.4 |  |  | 0.05 µg/mL
CCOc1ccc2cc(-c3nn(C(C)C)c(N)c3C(N)=O)cnc2c1 |  | PBS |  | pH 6.5 | 25 °C |  | 99 µM
CCc1nc2nc(C)cc(Nc3ccc(Cl)cc3)n2n1 | nephelometry | aqueous buffer |  | pH 6.5 |  |  | 170 to 350 µM
CCCCCCCCO |  | PBS | 48 h | pH 7.4 | 25 °C |  | 6000 µM
O=C(Nc1cc(F)ccc1C(=O)O)c1ccc(-c2ccccc2)cc1 | shake flask | aqueous buffer | 24 h | pH 6.5 | 25 °C |  | 5 µM
Brc1ccccc1CNc1nc(NCc2ccccc2)c2ccccc2n1 |  | aqueous buffer |  | pH 7.4 |  |  | 0.14 µg/mL
CC(C)Oc1ccc2cc(-c3nn(C(C)(C)C)c(N)c3C(N)=O)cnc2c1 |  | PBS |  | pH 6.5 | 25 °C |  | > 100 µM
O=C(O)c1ccc(-c2nnc(-c3ncccn3)nn2)cc1 |  | water |  |  |  |  | ≤ 200 µM
CC(C)(C)n1nc(-c2cnc3cc(F)ccc3c2)c(C(N)=O)c1N |  | PBS |  | pH 6.5 | 25 °C |  | > 100 µM
CC(C)C[C@H](NC(=O)[C@H](CCc1ccccc1)NC(=O)CN1CCOCC1)C(=O)N[C@@H](Cc1ccccc1)C(=O)N[C@@H](CC(C)C)C(=O)[C@@]1(C)CO1 |  | PBS | 24 h | pH 7.4 |  |  | 1.12 µg/mL
COCc1nn(Cc2ccc(Cn3ccccc3=O)cc2)cc1C(=O)NCc1c(F)ccc(OC)c1F |  | FaSSIF | 4 h | pH 1.6 |  |  | 9 µg/mL
O=C(NCCN1CCCC1)c1cc(-c2ccc(CN3CCOCC3)cc2)nc2ccc(F)cc12.O=C(O)C=CC(=O)O |  | simulated gastric fluid |  | pH 2 | 37 °C | acidic | > 6490 µM
O=C(/C=C/c1ccc(CN(CCO)CCc2c[nH]c3ccccc23)cc1)NO | HPLC | water | 48 h | pH 6 | 25 °C |  | 8 µg/mL
O=C(O)Cc1ccccc1Nc1c(Cl)cccc1Cl |  | PBS |  | pH 7.4 |  |  | 199 µM
Cc1c(F)cccc1NC(=O)Nc1ccc(Cl)c(S(=O)(=O)[C@H]2CCCNC2)c1O |  | aqueous buffer | 4 h | pH 3 |  |  | 161 µg/mL
COc1cccc(OC)c1-c1cc(C(=O)N[C@@H](CC(C)C)C(=O)O)nn1-c1ccnc2cc(Cl)ccc12 |  | aqueous buffer |  | pH 6.2 |  |  | > 155 µg/mL
COc1cc(Cl)c(C(=O)N[C@@H](CN[C@H]2CC[C@@H](N)CC2)Cc2ccc(C#N)cc2)cc1-c1ccc(CN[C@H](C)c2ccc(C)cc2)o1 |  | aqueous buffer |  | pH 6.5 |  |  | > 3070 µg/mL
CCOC(=O)C1=C(C)NC(C)=C(C(=O)OC)C1c1cccc([N+](=O)[O-])c1 (stereo not shown) |  | FaSSIF | 24 h | pH 7.4 | 37 °C |  | 8 µg/mL

SMILES | method | sample | time | pH | temperature | notes | solubility
COc1ccc(Nc2nc(NCc3ccccc3)c3ccccc3n2)cc1F |  | aqueous buffer |  | pH 6.2 |  |  | 0.03 µg/mL
Cl.Clc1ccc2c(nc(N3CCNCC3)n2Cc2ccccc2)c1-c1ccccc1 | shake flask | aqueous buffer | 20 h | pH 6.5 | 25 °C |  | 195 µM
CCCOC(=O)c1ccc(N)cc1 |  | PBS |  | pH 7.4 |  |  | 749 µg/mL
Cc1n(Cc2ccc3ccccc3n2)c2ccccc2[n+]1Cc1ccc2ccccc2n1.[Cl-] |  | water |  |  |  |  | > 500 µg/mL
COc1c(Cl)cccc1Nc1nc(NCc2ccccc2)c2ccccc2n1 |  | aqueous buffer |  | pH 6.2 |  |  | 0.23 µg/mL
O=C(c1ccccn1)N(Cc1cccs1)C1(C(=O)NC2CCCCC2)CCCCC1 |  | aqueous buffer |  | pH 5 |  |  | 5.7 µg/mL
COc1cccc(OC)c1-c1nc(C(=O)N[C@@H](CC(C)C)C(=O)O)cn1-c1ccnc2cc(Cl)ccc12 |  | aqueous buffer |  | pH 5 |  |  | > 52 µg/mL
Brc1cccc(Nc2nc(NCc3ccccc3)c3ccccc3n2)c1 |  | aqueous buffer |  | pH 6.2 |  |  | 0.01 µg/mL
CCC(=O)O[C@]1(C(=O)SCF)[C@H](C)C[C@H]2[C@@H]3C[C@H](F)C4=CC(=O)C=C[C@]4(C)[C@@]3(F)[C@@H](O)C[C@@]21C |  | FaSSIF |  |  |  |  | 3.12 µM
CC[C@H](C)[C@H](NC(=O)[C@H](Cc1ccccc1)NC(=O)[C@H](Cc1ccc(O)cc1)NC(=O)[C@@H]1CCCN1C(=O)[C@@H](N)Cc1ccc(O)cc1)C(=O)N1CCC[C@H]1C(=O)N[C@H](CCCCN)C(=O)NCC(=O)N[C@H](CCCCN)C(=O)NCC(=O)N[C@@H](CCC(=O)O)C(=O)N[C@H](C(=O)N[C@@H](CC(N)=O)C(=O)N[C@@H](CC(C)C)[C@@H](O)CC(=O)N[C@H](C(=O)N[C@@H](C)C(=O)N[C@@H](CCC(=O)O)C(=O)N1CCC[C@@H]1C(=O)N[C@@H](CCCCNC(=O)CCC(=O)O[C@H]1CC[C@@]2(C)C(=CC[C@H]3[C@@H]4CC[C@H]([C@H](C)CCCC(C)C)[C@@]4(C)CC[C@@H]32)C1)C(N)=O)C(C)C)C(C)C |  | aqueous buffer |  | pH 6.5 |  |  | > 718 µg/mL
CC(C)(C)n1nc(-c2ccc3nc(OC4CC4)ccc3c2)c(C(N)=O)c1N |  | PBS |  | pH 6.5 | 25 °C |  | 96.3 µM
CNc1nc2ccccc2n2c(-c3cccc(OC)c3)cnc12 | HPLC | ethanol |  |  |  |  | 500 µg/mL
C[C@@H]1CN(c2nc3cc(Cl)ccc3n2Cc2ccccc2)C[C@H](C)N1 | shake flask | aqueous buffer | 20 h | pH 6.5 | 25 °C |  | 140 µM
Cc1ccc(-n2sc(=O)n(Cc3ccc(F)cc3)c2=O)cc1 |  | aqueous buffer |  |  |  |  | ~200 µM
CNC(=O)c1ccc(N(Cc2ccc(C3CCCCC3)cn2)C(=O)[C@H]2CCN2S(=O)(=O)c2c(F)c(F)c(F)c(F)c2F)cc1O |  | simulated gastric fluid |  |  |  |  | 115 µg/mL
COC(=O)c1ccc(N)cc1 |  | PBS |  | pH 7.4 |  |  | 1800 µg/mL
N=C(N)N1CC=C(c2coc(C(=O)Nc3ccc(C4=CCN(C(=N)N)CC4)c(F)c3)c2)CC1 | shake flask | aqueous buffer |  | pH 7.4 |  |  | 58 µg/mL
CCOc1ccc2cc(-c3nn(C4CCCCCC4)c(N)c3C(N)=O)ccc2n1 |  | PBS |  | pH 6.5 | 25 °C |  | 46.5 µM
CN1CCN([C@H]2CC[C@H](Nc3nccc4[nH]c(-c5cc(F)cc(F)c5)nc34)CC2)CC1 | shake flask | aqueous buffer |  | pH 6.5 |  |  | > 200 µM
CCCN(C)Cc1cc(-c2[nH]c3cccc(F)c3c(=O)c2C)ccc1Cc1ccc(OC(F)(F)F)cc1 |  | PBS |  | pH 7.4 |  |  | < 0.2 µM
Fc1ccc(-c2nc3c(C4CCNCC4)nccc3[nH]2)cc1F | shake flask | aqueous buffer |  | pH 6.5 |  |  | > 200 µM
CCOc1nc2nc(C)cc(Nc3ccc(S(F)(F)(F)(F)F)cc3)n2n1 | nephelometry | aqueous buffer |  | pH 6.5 |  |  | 4 to 8 µM
Brc1ccc2c(c1)nc(C1CCNCC1)n2Cc1ccccc1 | shake flask | aqueous buffer | 20 h | pH 6.5 | 25 °C |  | 110 µM
O=C(Nc1ccc(S(=O)(=O)N2CCC(Cl)CC2)cc1)c1ccc([N+](=O)[O-])o1 |  | aqueous buffer |  | pH 7.4 |  |  | 9.7 µM
CC(C)CC(=O)N1CCC[C@H](COc2cccc3c2C(N)=NS(=O)(=O)[N-]3)C1.[Na+] |  | ethanol |  |  |  |  | 217000 µM
Cc1ccc(F)cc1Nc1nc(NCc2ccccc2)c2ccccc2n1 |  | aqueous buffer |  | pH 5 |  |  | 5.6 µg/mL
COCc1nc2nc(C)cc(Nc3ccc(C(F)(F)F)cc3)n2n1 | nephelometry | aqueous buffer |  | pH 6.5 |  |  | 150 to 300 µM
